Source: ChEMBL document CHEMBL4665898, “Semisynthetic Analogs of the Antibiotic Fidaxomicin-Design, Synthesis, and Biological Evaluation” (ACS Med Chem Lett, 2020)
Values after ≈ are worked out from the molar mass of the structure shown.

Key:
[1] = Aqueous solubility of the compound in phosphate buffer at pH 7 after 5 hrs by UHPLC analysis; assay type: physicochemical
Procedure, shortened: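 Solid added to 1.0 mL pH 7 phosphate buffer containing 50 µg/mL caffeine internal standard until saturated. Stirred 5 h at room temperature, passed through a 0.22 µm filter, then run on C18 UHPLC with a water/MeCN + 0.1 % HCOOH gradient. Analyte/IS peak-area ratio was converted to concentration using a linear calibration from MeOH standards at 50–500 µg/mL.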

Clostridioides difficile [2] = assay: Antibacterial activity against Clostridium difficile ATCC 43255 incubated for 46 hrs in anaerobic condition by CLSI-based broth microdilution assay; assay type: functional
Clostridioides difficile [3] = assay: Antibacterial activity against Clostridium difficile ATCC 700057 incubated for 46 hrs in anaerobic condition by CLSI-based broth microdilution assay; assay type: functional
Clostridioides difficile [4] = assay: Antibacterial activity against Clostridium difficile BAA-1805 incubated for 46 hrs in anaerobic condition by CLSI-based broth microdilution assay; assay type: functional
Clostridioides difficile [5] = assay: Antibacterial activity against Clostridium difficile BAA-1875 incubated for 46 hrs in anaerobic condition by CLSI-based broth microdilution assay; assay type: functional
Clostridioides difficile [6] = assay: Antibacterial activity against Clostridium difficile ATCC 9689 incubated for 46 hrs in anaerobic condition by CLSI-based broth microdilution assay; assay type: functional; conditions: ATCC 9689 = DSM 1296
Clostridioides difficile [7] = assay: Antibacterial activity against Clostridium difficile 8260 incubated for 46 hrs in anaerobic condition by CLSI-based broth microdilution assay; assay type: functional
Clostridioides difficile [8] = assay: Antibacterial activity against Clostridium difficile 8282 incubated for 46 hrs in anaerobic condition by CLSI-based broth microdilution assay; assay type: functional
Clostridioides difficile [9] = assay: Antibacterial activity against Clostridium difficile 5680 incubated for 46 hrs in anaerobic condition by CLSI-based broth microdilution assay; assay type: functional
Clostridioides difficile [10] = assay: Antibacterial activity against Clostridium difficile 8264 incubated for 46 hrs in anaerobic condition by CLSI-based broth microdilution assay; assay type: functional
Clostridioides difficile [11] = assay: Antibacterial activity against Clostridium difficile 8290 incubated for 46 hrs in anaerobic condition by CLSI-based broth microdilution assay; assay type: functional
[12] = test system: Mycobacterium tuberculosis; assay: Antimycobacterial activity against recombinant Mycobacterium tuberculosis H37Rv expressed in green fluorescence protein by measuring increase in fluorescence after 10 days in presence of middlebrook 7H9/OADC medium by GFP reporter gene assay; assay type: functional; conditions: 240 h, time 10 day
Staphylococcus aureus = assay: Antibacterial activity against Staphylococcus aureus ATCC 29213 incubated overnight by broth dilution method; assay type: functional
Procedure, shortened: (§1)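 Strains pre-grown overnight at 37 °C on Mueller Hinton II agar; CLSI broth dilution, inoculum about 7.5 × 10^5 CFU/well. Compounds taken from 1.0 mg/mL stocks in 50 % methanol/H2O, diluted in H2O as 2-fold series. Plates held at 37 °C overnight; MIC read visually as lowest concentration with no growth.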

Bacillus subtilis = assay: Antibacterial activity against Bacillus subtilis DSM3256 incubated overnight by broth dilution method; assay type: functional; procedure, shortened: as §1

Structure (SMILES)	solubility at 5 h [1]	MIC (Clostridioides difficile [2])	MIC (Clostridioides difficile [3])	MIC (Clostridioides difficile [4])	MIC (Clostridioides difficile [5])	MIC (Clostridioides difficile [6])	MIC (Clostridioides difficile [7])	MIC (Clostridioides difficile [8])	MIC (Clostridioides difficile [9])	MIC (Clostridioides difficile [10])	MIC (Clostridioides difficile [11])	MIC90 [12]	MIC (Staphylococcus aureus)	MIC (Bacillus subtilis)
CCc1c(Cl)c(OCCCn2cc(COCCOCCOCCOCCOCCC(=O)O)nn2)c(Cl)c(O)c1C(=O)O[C@@H]1[C@@H](O)[C@@H](OC)[C@@H](OC/C2=C\C=C\C[C@H](O)/C(C)=C/[C@H](CC)[C@@H](O[C@@H]3OC(C)(C)[C@@H](OC(=O)C(C)C)[C@H](O)[C@@H]3O)/C(C)=C/C(C)=C/C[C@@H]([C@@H](C)O)OC2=O)O[C@H]1C	> 2000 µg/mL	–	–	–	–	–	–	–	–	–	–	–	–	–
CCc1c(Cl)c(OCCCn2cc(CCN3CCC(N)CC3)nn2)c(Cl)c(OCCCn2cc(CCN3CCC(N)CC3)nn2)c1C(=O)O[C@@H]1[C@@H](O)[C@@H](OC)[C@@H](OC/C2=C\C=C\C[C@H](O)/C(C)=C/[C@H](CC)[C@@H](O[C@@H]3OC(C)(C)[C@@H](OC(=O)C(C)C)[C@H](O)[C@@H]3O)/C(C)=C/C(C)=C/C[C@@H]([C@@H](C)O)OC2=O)O[C@H]1C	451 µg/mL (≈ 295 µM)	> 16 µg/mL	> 16 µg/mL	> 16 µg/mL	> 16 µg/mL	> 16 µg/mL	> 16 µg/mL	> 16 µg/mL	> 16 µg/mL	> 16 µg/mL	> 16 µg/mL	16 µg/mL	> 64 µg/mL	8 µg/mL (≈ 5.23 µM)
CCc1c(Cl)c(OCC(=O)N2CCC(O)CC2)c(Cl)c(OCC(=O)N2CCC(O)CC2)c1C(=O)O[C@@H]1[C@@H](O)[C@@H](OC)[C@@H](OC/C2=C\C=C\C[C@H](O)/C(C)=C/[C@H](CC)[C@@H](O[C@@H]3OC(C)(C)[C@@H](OC(=O)C(C)C)[C@H](O)[C@@H]3O)/C(C)=C/C(C)=C/C[C@@H]([C@@H](C)O)OC2=O)O[C@H]1C	213 µg/mL (≈ 159 µM)	–	–	–	–	–	–	–	–	–	–	–	–	–
CCOC(=O)COc1c(Cl)c(O)c(C(=O)O[C@@H]2[C@@H](O)[C@@H](OC)[C@@H](OC/C3=C\C=C\C[C@H](O)/C(C)=C/[C@H](CC)[C@@H](O[C@@H]4OC(C)(C)[C@@H](OC(=O)C(C)C)[C@H](O)[C@@H]4O)/C(C)=C/C(C)=C/C[C@@H]([C@@H](C)O)OC3=O)O[C@H]2C)c(CC)c1Cl	–	> 16 µg/mL	8 µg/mL (≈ 6.99 µM)	> 16 µg/mL	8 µg/mL (≈ 6.99 µM)	2 µg/mL (≈ 1.75 µM)	16 µg/mL (≈ 14 µM)	8 µg/mL (≈ 6.99 µM)	> 16 µg/mL	> 16 µg/mL	16 µg/mL (≈ 14 µM)	2 µg/mL	16 µg/mL (≈ 14 µM)	32 µg/mL (≈ 28 µM)
CCc1c(Cl)c(Oc2nncnn2)c(Cl)c(Oc2nncnn2)c1C(=O)O[C@@H]1[C@@H](O)[C@@H](OC)[C@@H](OC/C2=C\C=C\C[C@H](O)/C(C)=C/[C@H](CC)[C@@H](O[C@@H]3OC(C)(C)[C@@H](OC(=O)C(C)C)[C@H](O)[C@@H]3O)/C(C)=C/C(C)=C/C[C@@H]([C@@H](C)O)OC2=O)O[C@H]1C	–	0.12 µg/mL (≈ 0.0985 µM)	0.06 µg/mL (≈ 0.0493 µM)	0.25 µg/mL (≈ 0.205 µM)	0.25 µg/mL (≈ 0.205 µM)	0.03 µg/mL (≈ 0.0246 µM)	0.12 µg/mL (≈ 0.0985 µM)	0.06 µg/mL (≈ 0.0493 µM)	0.5 µg/mL (≈ 0.41 µM)	0.25 µg/mL (≈ 0.205 µM)	0.12 µg/mL (≈ 0.0985 µM)	–	–	–
O=C(O)c1cn(C2CC2)c2cc(N3CCNCC3)c(F)cc2c1=O [CIPROFLOXACIN]	–	–	–	–	–	–	–	–	–	–	–	1 µg/mL	–	–
CO[C@H]1/C=C/O[C@@]2(C)Oc3c(C)c(O)c4c(O)c(c(/C=N/N5CCN(C)CC5)c(O)c4c3C2=O)NC(=O)/C(C)=C\C=C\[C@H](C)[C@H](O)[C@@H](C)[C@@H](O)[C@@H](C)[C@H](OC(C)=O)[C@@H]1C [RIFAMPIN]	–	≤ 0.015 µg/mL	≤ 0.015 µg/mL	≤ 0.015 µg/mL	≤ 0.015 µg/mL	≤ 0.015 µg/mL	> 16 µg/mL	> 16 µg/mL	≤ 0.015 µg/mL	≤ 0.015 µg/mL	≤ 0.015 µg/mL	–	0.008 µg/mL (≈ 0.00972 µM)	0.25 µg/mL (≈ 0.304 µM)
